Experiments:
MIA PaCa-2 [1] = experiment: Effect on AKT1 gene expression in human MIAPaCa2 cells at 400 nM after 6 hrs by RNA sequence analysis relative to control; type: functional
Method in brief: (§1)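 PANC-1 (0.35 x 10^6) or MIA PaCa-2 (1.5 x 10^6) cells seeded overnight in 60 mm plates, then exposed to 400 nM compound for 6 or 24 h; untreated cells as controls. Cells were mycoplasma-free and STR-certified. Differential expression by RNA-seq, called at FDR < 0.1.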

PANC-1 [2] = experiment: Effect on GLI1 gene expression in human PANC1 cells at 400 nM after 6 hrs by RNA sequence analysis relative to control; type: functional; method in brief: as §1
MIA PaCa-2 [3] = experiment: Effect on SHANK2 gene expression in human MIAPaCa2 cells at 400 nM after 24 hrs by RNA sequence analysis relative to control; type: functional
Method in brief: (§2)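 RNA-seq: cells seeded overnight in 60 mm plates (PANC-1 0.35 x 10^6, MIA PaCa-2 1.5 x 10^6 cells/well), then exposed to 400 nM compound for 6 or 24 h against untreated controls. Cell lines mycoplasma-free by RNA-capture ELISA and STR-profiled. Differentially expressed genes called at FDR < 0.1.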

PANC-1 [4] = experiment: Effect on MAPK9 gene expression in human PANC1 cells at 400 nM after 6 hrs by RNA sequence analysis relative to control; type: functional
MIA PaCa-2 [5] = experiment: Effect on TP73 gene expression in human MIAPaCa2 cells at 400 nM after 6 hrs by RNA sequence analysis relative to control; type: functional; method in brief: as §2
PANC-1 [6] = experiment: Effect on PRKCZ gene expression in human PANC1 cells at 400 nM after 6 hrs by RNA sequence analysis relative to control; type: functional; method in brief: as §2
PANC-1 [7] = experiment: Effect on CBFA2T3 gene expression in human PANC1 cells at 400 nM after 6 hrs by RNA sequence analysis relative to control; type: functional; method in brief: as §1
MIA PaCa-2 [8] = experiment: Effect on MAPK11 gene expression in human MIAPaCa2 cells at 400 nM after 6 hrs by RNA sequence analysis relative to control; type: functional
PANC-1 [9] = experiment: Effect on IGF2 gene expression in human PANC1 cells at 400 nM after 24 hrs by RNA sequence analysis relative to control; type: functional; method in brief: as §1
PANC-1 [10] = experiment: Effect on TEAD4 gene expression in human PANC1 cells at 400 nM after 6 hrs by RNA sequence analysis relative to control; type: functional; method in brief: as §2
PANC-1 [11] = experiment: Effect on SHC2 gene expression in human PANC1 cells at 400 nM after 24 hrs by RNA sequence analysis relative to control; type: functional; method in brief: as §2
MIA PaCa-2 [12] = experiment: Effect on SMO gene expression in human MIAPaCa2 cells at 400 nM after 6 hrs by RNA sequence analysis relative to control; type: functional; method in brief: as §2
PANC-1 [13] = experiment: Effect on AKT1S1 gene expression in human PANC1 cells at 400 nM after 24 hrs by RNA sequence analysis relative to control; type: functional; method in brief: as §1
MIA PaCa-2 [14] = experiment: Effect on SHANK2 gene expression in human MIAPaCa2 cells at 400 nM after 6 hrs by RNA sequence analysis relative to control; type: functional; method in brief: as §2
MIA PaCa-2 [15] = experiment: Effect on RPTOR gene expression in human MIAPaCa2 cells at 400 nM after 24 hrs by RNA sequence analysis relative to control; type: functional; method in brief: as §2
MIA PaCa-2 [16] = experiment: Effect on PLXNA1 gene expression in human MIAPaCa2 cells at 400 nM after 6 hrs by RNA sequence analysis relative to control; type: functional
MIA PaCa-2 [17] = experiment: Effect on FASN gene expression in human MIAPaCa2 cells at 400 nM after 6 hrs by RNA sequence analysis relative to control; type: functional; method in brief: as §1
PANC-1 [18] = experiment: Effect on PFKL gene expression in human PANC1 cells at 400 nM after 6 hrs by RNA sequence analysis relative to control; type: functional
MIA PaCa-2 [19] = experiment: Effect on CBFA2T3 gene expression in human MIAPaCa2 cells at 400 nM after 24 hrs by RNA sequence analysis relative to control; type: functional; method in brief: as §1
MIA PaCa-2 [20] = experiment: Effect on PFKFB4 gene expression in human MIAPaCa2 cells at 400 nM after 6 hrs by RNA sequence analysis relative to control; type: functional
PANC-1 [21] = experiment: Effect on IQSEC1 gene expression in human PANC1 cells at 400 nM after 6 hrs by RNA sequence analysis relative to control; type: functional
PANC-1 [22] = experiment: Effect on PIK3R2 gene expression in human PANC1 cells at 400 nM after 24 hrs by RNA sequence analysis relative to control; type: functional
MIA PaCa-2 [23] = experiment: Effect on SMO gene expression in human MIAPaCa2 cells at 400 nM after 24 hrs by RNA sequence analysis relative to control; type: functional; method in brief: as §2
MIA PaCa-2 [24] = experiment: Effect on TP73 gene expression in human MIAPaCa2 cells at 400 nM after 24 hrs by RNA sequence analysis relative to control; type: functional; method in brief: as §2
PANC-1 [25] = experiment: Effect on FASN gene expression in human PANC1 cells at 400 nM after 24 hrs by RNA sequence analysis relative to control; type: functional; method in brief: as §1
MIA PaCa-2 [26] = experiment: Effect on FASN gene expression in human MIAPaCa2 cells at 400 nM after 24 hrs by RNA sequence analysis relative to control; type: functional; method in brief: as §1
PANC-1 [27] = experiment: Effect on PIK3R3 gene expression in human PANC1 cells at 400 nM after 24 hrs by RNA sequence analysis relative to control; type: functional
MIA PaCa-2 [28] = experiment: Effect on MAPK12 gene expression in human MIAPaCa2 cells at 400 nM after 24 hrs by RNA sequence analysis relative to control; type: functional
MIA PaCa-2 [29] = experiment: Effect on SHC2 gene expression in human MIAPaCa2 cells at 400 nM after 6 hrs by RNA sequence analysis relative to control; type: functional; method in brief: as §2
PANC-1 [30] = experiment: Effect on PLXNA1 gene expression in human PANC1 cells at 400 nM after 24 hrs by RNA sequence analysis relative to control; type: functional
MIA PaCa-2 [31] = experiment: Effect on PFKL gene expression in human MIAPaCa2 cells at 400 nM after 6 hrs by RNA sequence analysis relative to control; type: functional
MIA PaCa-2 [32] = experiment: Effect on PARD6A gene expression in human MIAPaCa2 cells at 400 nM after 6 hrs by RNA sequence analysis relative to control; type: functional
PANC-1 [33] = experiment: Effect on TEAD2 gene expression in human PANC1 cells at 400 nM after 6 hrs by RNA sequence analysis relative to control; type: functional; method in brief: as §2
Homo sapiens = organism: Homo sapiens; experiment: Stabilization of G-quadruplex DNA in human PANC1 cells assessed as induction of DNA damage at G4 site by measuring increase in colocalization of BG4 and 53BP1 foci at 400 nM after 24 hrs by FITC/Cy5/DAPI staining based immunofluorescence assay relative to control; type: cell-based
PANC-1 [34] = experiment: Effect on SHANK2 gene expression in human PANC1 cells at 400 nM after 24 hrs by RNA sequence analysis relative to control; type: functional; method in brief: as §2
PANC-1 [35] = experiment: Effect on GLI1 gene expression in human PANC1 cells at 400 nM after 24 hrs by RNA sequence analysis relative to control; type: functional; method in brief: as §1
PANC-1 [36] = experiment: Effect on PCK2 gene expression in human PANC1 cells at 400 nM after 6 hrs by RNA sequence analysis relative to control; type: functional

SMILES: O=C1c2ccc3c4c(c(NCCN5CCCC5)cc(c24)C(=O)N1CCCN1CCOCC1)C(=O)N(CCCN1CCOCC1)C3=O
- log2FC (MIA PaCa-2 [1]): -0.2
- log2FC (PANC-1 [2]): 0.03
- log2FC (MIA PaCa-2 [3]): -1.96
- log2FC (PANC-1 [4]): -0.28
- log2FC (MIA PaCa-2 [5]): -2.36
- log2FC (PANC-1 [6]): -1.44
- log2FC (PANC-1 [7]): -2.18
- log2FC (MIA PaCa-2 [8]): -0.53
- log2FC (PANC-1 [9]): -1.53
- log2FC (PANC-1 [10]): -0.23
- log2FC (PANC-1 [11]): -1.47
- log2FC (MIA PaCa-2 [12]): -0.34
- log2FC (PANC-1 [13]): -0.83
- log2FC (MIA PaCa-2 [14]): -1.87
- log2FC (MIA PaCa-2 [15]): -0.68
- log2FC (MIA PaCa-2 [16]): -0.98
- log2FC (MIA PaCa-2 [17]): -0.06
- log2FC (PANC-1 [18]): -0.21
- log2FC (MIA PaCa-2 [19]): -2.86
- log2FC (MIA PaCa-2 [20]): -1.02
- log2FC (PANC-1 [21]): -0.86
- log2FC (PANC-1 [22]): -0.88
- log2FC (MIA PaCa-2 [23]): -1.21
- log2FC (MIA PaCa-2 [24]): -1.19
- log2FC (PANC-1 [25]): -0.7
- log2FC (MIA PaCa-2 [26]): -0.54
- log2FC (PANC-1 [27]): -0.54
- log2FC (MIA PaCa-2 [28]): -1.23
- log2FC (MIA PaCa-2 [29]): -0.83
- log2FC (PANC-1 [30]): -1.5
- log2FC (MIA PaCa-2 [31]): 0
- log2FC (MIA PaCa-2 [32]): -0.83
- log2FC (PANC-1 [33]): -0.22
- Activity (Homo sapiens): 50%
- log2FC (PANC-1 [34]): -0.44
- log2FC (PANC-1 [35]): -0.57
- log2FC (PANC-1 [36]): -0.01
